These results are taken from PubChem BioAssay AID504414 (Broad Institute, 2011).

The whole screen tested about 330,000 compounds, of which about 55 (0.02%) were called active. This is one part of a sample in which actives are shown more often than they occur. A number with no mark means an inactive call.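 Rule for the calls: active = highest replicate inhibition of at least 40%; inactive = the rest.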

The target in the experiment is Golgi-associated PDZ and coiled-coil motif-containing protein (Homo sapiens) (UniProt Q9HD26). In words: CAL PDZ peptide-binding inhibitors, primary screen, biochemical, fluorescence polarization, Cer-tagged CAL PDZ, HTS (AID 504414).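 Note: plate controls were DMSO neutral control wells for no effect and unlabeled competitor peptide control wells for full effect.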 The following applies: purified CAL PDZ, TMR-peptide fluorescence polarization, 1 h; at 20 µM; stronger effect = higher value. An outline of the steps:
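Test system: tagged CAL PDZ domain / Buffer or medium: sodium phosphate/NaCl buffer pH 7.4 with TCEP, IgG, Thesit / Reagent: TMR-labelled reporter peptide T*-PRC34 bound in PDZ groove / Compound dosing: single point, 20 µM / Schedule: 1 h incubation at room temperature before polarization reading / Technique: fluorescence polarization (mP) / Benchmarks: unlabelled peptide, DMSO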
(In general: Polarisation of emitted light reports the rotation of a fluorescent probe.)
On to `Cc1ccc(C(=O)O)c(NC=O)c1OCc1ccccc1`, for which the inhibition is -0.888%. For the compound `CC(=O)c1nc(N2C(=O)C3CC=C(C)CC3C2=O)sc1C` (stereo unspecified), the inhibition is -0.266%. To `COc1ccc(CCN(C)C(=O)C23CC4CC(CC(Cl)(C4)C2)C3)cc1OC` belongs -1.39%. To `CCC1([N+](=O)[O-])COC(c2ccc(C)cc2)OC1` (stereo unspecified) belongs -0.14%. For `CN(C)S(=O)(=O)c1ccc(N2CCCC2)c(C(=O)Nc2ccc(Br)cc2F)c1`, the inhibition is 0.123%. To `O=C(COc1coc(CN2CCN(c3ccccc3)CC2)cc1=O)N1CCc2ccccc21` belongs -0.986%.

Turning to `CC(=O)C1=C(C)NC2=C(C(=O)CC(C)(C)C2)C1C` (stereo unspecified), the inhibition was -0.554%.

Regarding `COC(=O)[C@H]1Cc2cnoc2C[C@]1(C)C(=O)O`, the inhibition is -1.94%. Consider `O=C(C1CCCO1)N1CCN(S(=O)(=O)c2ccc(Br)cc2)CC1` (stereo unspecified), for which the inhibition is -0.919%. On to `CCOc1cc(/C=N/NC(=O)c2ccc(CSc3nncn3C)cc2)ccc1OCC(=O)N1CCOCC1`, for which the inhibition is -3.73%. In the case of `CC(C)(C)C(=O)Nc1ccc(-c2cn3cccnc3n2)cc1` it was -1.11%. To `O=C(O)C1C2C=CC(O2)C1C(=O)Nc1ccccn1` (stereo unspecified) belongs 0.325%. To `CCN(CC)c1ccc(NC(=O)CCc2nnc3ccc(N4CCCCC4)nn23)c(C)c1` belongs 0.659%.

Consider `COCCN(C(=S)Nc1ccccc1OC)C1CCN(C(C)C)CC1`, for which the inhibition was 61.8% (active).

For `Cc1ccc(S(=O)(=O)N(CC(O)CN2C(=O)NC(C)(C)C2=O)c2cccc([N+](=O)[O-])c2)cc1` (stereo unspecified), the inhibition was -1.82%. To `CCOC(=O)N1CCN(S(=O)(=O)N2CCCC(C(=O)NCCCN3CCC(C)CC3)C2)CC1` (stereo unspecified) belongs -1.6%. Turning to `Cc1cccc(-n2nc3c(c2NC(=O)c2cc4ccccc4o2)CS(=O)(=O)C3)c1`, the inhibition is -2.7%.

Regarding `COc1ccccc1C(=O)COC(=O)CNS(=O)(=O)c1ccc(NC(C)=O)cc1`, the inhibition is -3.17%. To `CCOCCCNC(=O)C(NC(=O)CNC(=O)c1ccccc1)c1ccc(OC)cc1` (stereo unspecified) belongs -0.316%; to `O=C(OCC(=O)N1CCCCCC1)c1ccc(Br)c(S(=O)(=O)N2CCOCC2)c1`, 0.404%; to `CCOc1ccc2sc(NS(=O)(=O)c3ccc(N)cc3)nc2c1`, -2.52%. In the case of `COC(C(=O)Nc1ccc(S(=O)(=O)Nc2ccc(C)c(C)c2)cc1)c1ccccc1` (stereo unspecified) it was -3.38%. In the case of `CN(CC(O)COc1ccc(S(=O)(=O)N2CCOCC2)cc1Cl)C1CCCCC1` (stereo unspecified) it was -0.337%; in that of `COC(=O)c1sc(N2CCN(Cc3ccccc3)CC2)nc1N`, -1.78%; in that of `S=c1[nH]cc(-c2ccc(Cl)cc2)n1-c1ccccc1`, -1.13%. On to `Cc1cc(-c2csc(N)n2)c(C)n1-c1ccccc1`, for which the inhibition was -2.46%. To `CCc1ccc(C(=O)C(C)OC(=O)CN2C(=O)NC3(CCCC3)C2=O)cc1` (stereo unspecified) belongs -0.0354%; to `O=C(Cc1ccc(NC(=O)C2CCCN(C(=O)CCc3ccccc3)C2)cc1)Nc1ccc(C(=O)N2CCOCC2)cc1` (stereo unspecified), -1.16%; to `CCC(C)Sc1nc2c(cnn2-c2ccc(F)cc2)c(=O)[nH]1` (stereo unspecified), -0.979%. To `Cc1ccc(CNC(=O)C(=O)c2cn(CC(=O)N3CCOCC3)c3ccccc23)cc1` belongs -0.774%; to `COc1ccccc1N(CC(=O)Nc1c(C)n(C)n(-c2ccccc2)c1=O)S(=O)(=O)c1ccccc1`, 0.495%; to `CC1CCCN(C(=O)Cn2c(=O)oc3ccccc32)C1` (stereo unspecified), 0.481%. On to `COc1ccc2c(c1)c(=Cc1ccc(N(C)C)cc1)c1cc(-c3ccccc3)[n+](C)n12`, for which the inhibition is 32%. In the case of `CC(=O)c1ccc(NC(=O)C(C)OC(=O)c2ccc(NS(=O)(=O)c3ccc4[nH]c(=O)[nH]c4c3)cc2)cc1` (stereo unspecified) it was 1.56%; in that of `CCOc1cc(CNCCN(C)C)c(Cl)cc1OCC(=O)NCCc1ccccc1`, -2.91%. To `CC(C(=O)N(C)CC(=O)Nc1ccccc1C(F)(F)F)N1C(=O)c2ccccc2C1=O` (stereo unspecified) belongs -0.0605%; to `Cc1sc2ncn(CC(=O)NCCN(C)C)c(=O)c2c1S(=O)(=O)N1CCC(C)CC1`, -1.98%. For the compound `CCN(CC)C(=O)CS(=O)CC(=O)Nc1cc(OCCOC)c(Cl)cc1Cl` (stereo unspecified), the inhibition was -0.37%. Consider `CC1CN(C(=S)Nc2ccc(Br)cc2Cl)CC(C)O1` (stereo unspecified), for which the inhibition is 0.196%. To `Cc1nc(-c2ccccc2)sc1-c1nnc(C2CC2)o1` belongs -0.361%; to `COc1ccc(/C=C/C(=O)NC(=S)N2CCCC(C(N)=O)C2)cc1` (stereo unspecified), -0.891%; to `CC(C)NC(=O)COCc1cc(-c2ccc3c(c2)OCO3)on1`, 0.0991%.

For the compound `NS(=O)(=O)c1ccc(CCNC(=O)c2ccc(Cl)c(S(=O)(=O)N3CCCCCC3)c2)cc1`, the inhibition was -0.205%. To `O=C(NCc1ccc2c(c1)OCO2)c1cc([N+](=O)[O-])ccc1N1CCOCC1` belongs -1.53%; to `O=C(O)c1ccc(-n2nc(-c3ccccc3)c3ccccc3c2=O)cc1`, -0.73%; to `CC(OC(=O)c1ccc(-n2cnnn2)cc1)C(=O)NCc1ccccc1` (stereo unspecified), -0.615%. Regarding `Cc1ccccc1N1C(=O)C2ON(c3ccccc3)C(c3ccncc3)C2C1=O` (stereo unspecified), the inhibition is -1.2%.

For the compound `CCCCN(C)c1ccc([N+](=O)[O-])cc1`, the inhibition is -3.03%.

With `Nc1cc2c(cc1Br)-c1ccc(F)cc1C2=O`, the inhibition was -0.277%. In the case of `COC(=O)c1sc(C(F)(F)F)c(-c2ccccc2)c1S(=O)(=O)N(C)C` it was -1.85%. To `Cc1ccc(S(=O)(=O)N2CCN(C)CC2)cc1C(=O)NC1CCCCC1` belongs -0.886%. Turning to `Cc1nc(CN(C)C(=O)CC2C(=O)NCCN2Cc2ccc(F)cc2)cs1` (stereo unspecified), the inhibition was -1.72%. For `Cc1c(C(=O)N2CCCC2)c(S(=O)(=O)NCC(C)c2ccccc2)c(C)n1C` (stereo unspecified), the inhibition was -2.4%. To `O=C(/C=C/c1ccccc1[N+](=O)[O-])OCC(=O)N1CCCC1` belongs -0.608%; to `COc1ccc(-n2nc(C(=O)NCC(=O)N3CCC(C(N)=O)CC3)c3ccccc3c2=O)cc1OC`, 0.6%. To `Cc1ccc(NC(=O)CN2C(=O)NC(C)(c3ccc(Cl)cc3)C2=O)c(Br)c1` (stereo unspecified) belongs -4.23%; to `Cc1cccc(NC(=O)c2ccc(OCC(=O)NCc3ccccc3)cc2)c1C`, 0.0994%; to `Cc1cccc(NC(=O)CSc2nnc(CCNC(=O)OC(C)(C)C)o2)c1C`, 0.572%. To `COc1cc(-c2nc(S(=O)(=O)c3ccc(Cl)cc3)c(N(C)C)o2)cc(OC)c1OC` belongs -0.274%; to `Cc1ccc(C(=O)NN(CCC#N)C2=NS(=O)(=O)c3ccccc32)cc1`, -0.552%; to `O=C(Nc1ccc(C2CC2(Cl)Cl)cc1)c1cccc([N+](=O)[O-])c1` (stereo unspecified), 8.41%. With `CCCCCCCCCCOC(=O)C[N+](C)(C)CC1CCCCC1O` (stereo unspecified), the inhibition is -1.83%. In the case of `CC(C)CCN1CCN=C1N(C)C` it was -2.49%.

With `CC(CN1CCCCC1)c1ccccc1` (stereo unspecified), the inhibition is -0.367%. To `COc1ccc(-c2c(C)nn3c(N4CCC(C(=O)N5CCCCC5)CC4)cc(C)nc23)cc1OC` belongs 0.851%; to `CN(CCc1cn[nH]c1)C(=O)CC1C(=O)NCCN1Cc1cccc(Oc2ccccc2)c1` (stereo unspecified), 0.0148%. To `CC(C)NC(=O)Nc1cccc2c1O[C@H](CN(C)S(=O)(=O)c1cccs1)[C@@H](C)CN([C@H](C)CO)C2=O` belongs -1.8%; to `COc1ccc(Cn2c(-c3ccc(Cl)cc3)c[n+]3ccccc23)cc1`, -2.82%; to `Cc1ccnc(NC(=O)C2CCN(S(=O)(=O)c3c(C)c(C)cc(C)c3C)CC2)c1`, -2.34%. To `CCOc1cc(C(=O)N(Cc2ccccc2)c2ccc(C)cc2)ccc1OCC(=O)N1CCOCC1` belongs -0.206%; to `COc1ccccc1C1C(C(N)=O)=C(C)Nc2nc(CCCO)nn21` (stereo unspecified), -0.498%. `COC(=O)c1cc(C(=O)N(Cc2ccccc2)c2ccccn2)cc([N+](=O)[O-])c1`: the inhibition was -1.95%. Take `Cc1cccc(OCCNC(=S)NC(=O)c2cccnc2)c1`: the inhibition was -1.24%. To `COc1ccc(CNC(=O)CSc2n[nH]c(N)n2)cc1OC` belongs -2.17%; to `COc1cccc2c(C)c(C(=O)O)[nH]c12`, -0.62%. Turning to `COc1ccccc1-n1ccnc(SCC(=O)NC2CCCCC2)c1=O`, the inhibition is -0.307%. In the case of `CCCOP(=O)(c1ccc(N(C)C)cc1)C(O)c1cc(OC)c(OC)c(OC)c1` (stereo unspecified) it was -2.28%; in that of `O=C1CS(=O)CN1c1ccc(Oc2ccccc2)cc1` (stereo unspecified), -2.68%; in that of `Cc1cccc(N2Cc3ccccc3C2=NC(=O)c2ccc(Cl)nc2)c1`, -3%. In the case of `CCOc1ccc(OCC(=O)OC(C)C(=O)NC2CCCCC2C)cc1` (stereo unspecified) it was -1.17%; in that of `Cc1cc(C)n(CC(C)NCc2c(C(=O)N3CCOCC3)nc3c(C)cccn23)n1` (stereo unspecified), 0.659%; in that of `CC(=O)c1c(C)[nH]c(C(=O)Nc2cc(S(=O)(=O)N(C)C)ccc2C)c1C`, -0.89%.

As for `O=C(CN(CC1CCCO1)C(=O)CNS(=O)(=O)c1ccc(Cl)cc1)NCc1ccccc1` (stereo unspecified), the inhibition was -2.47%. `O=C(C1CC(=O)N(C2CCCCC2)C1)N1CCN(c2ccccc2)CC1` (stereo unspecified): the inhibition is -3.07%. Consider `Cc1nc(C)c2c(c1C(F)(F)F)-c1ccccc1C2(F)F`, for which the inhibition was -1.33%. To `Cc1cc(C)c(C#N)c(Nc2cccc(Br)c2)n1` belongs -0.811%; to `COc1cc2c(cc1OC)C1C(=O)c3cc(OS(C)(=O)=O)c(OC)cc3C1N(C)C2=O` (stereo unspecified), -0.086%; to `O=C(CCl)NNc1cccc(Cl)n1`, -0.466%. Turning to `O=c1[nH]oc(O)c1-c1ncc(C(F)(F)F)cc1Cl`, the inhibition was -0.466%. For `Cc1ccc(N(CC(=O)NC2CCCCC2)C(=O)CCCC(=O)Nc2ccccn2)c(C)c1`, the inhibition was 0.671%. In the case of `Clc1cc(-c2ccc(/C=N/n3cnnc3)o2)ccc1Br` it was -4.91%; in that of `CCOC(=O)C(C)n1cnc2scc(-c3ccc(C)c(C)c3)c2c1=O` (stereo unspecified), -1.15%; in that of `COc1cc(NC(=O)c2ccc3c(c2)OCO3)ccc1NC(=O)c1cccs1`, -2.17%. In the case of `O=C1CSc2ccc(S(=O)(=O)NCc3ccccc3)cc2N1` it was -0.383%; in that of `Cc1ccccc1OCCC(=O)OCC(=O)NCCc1ccc(S(N)(=O)=O)cc1`, -0.918%; in that of `Cc1ccccc1/[N+]([O-])=C/c1ccncc1`, -1.06%.

As a reminder, the inhibition is the change of the read-out against control, counted positive when it falls.
